RAM inhibit – inhibitors of the yeast RAM network; S. cerevisiae dse1pr::URA3 reporter, 5-FOA growth OD615, 2 d; analog-sensitive cbk1-as2 kinase mutant strain; inhibition, % at 50 µM; 1.8% of 190,000 active; AID 868;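 active = inhibition above a set limit, 3 SD over mean compound inhibition, cut at about 8.4% in these data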;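 also: inhibition rescues growth on 5-FOA so higher OD means more RAM inhibition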
NCF1 inh – blocks human p47phox regulatory protein of NADPH oxidases; inhibition, % at 24.7 µM; 0.53% of 220,000 active; AID 1274; p47phox/p22phox peptide binding, fluorescence polarization, 2 h; P14598;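 active = inhibition above about 30%, limit read from the data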
Target sequence (P14598 whole entry, looked up): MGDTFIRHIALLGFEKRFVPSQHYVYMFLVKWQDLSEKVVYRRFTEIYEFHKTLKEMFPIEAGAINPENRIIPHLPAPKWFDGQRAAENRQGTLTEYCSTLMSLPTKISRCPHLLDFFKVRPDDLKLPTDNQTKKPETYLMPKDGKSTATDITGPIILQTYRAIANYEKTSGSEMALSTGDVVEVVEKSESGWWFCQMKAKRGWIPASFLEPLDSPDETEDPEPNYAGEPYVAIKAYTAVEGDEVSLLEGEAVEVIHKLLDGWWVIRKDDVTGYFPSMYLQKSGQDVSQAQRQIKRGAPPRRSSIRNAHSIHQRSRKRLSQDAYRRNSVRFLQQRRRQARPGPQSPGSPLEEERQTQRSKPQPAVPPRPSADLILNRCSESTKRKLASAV
WT yeast gro inh – growth inhibition of WT yeast, mitochondrial fusion screen | AID 1362 | mitochondrial fusion phenotypic screen, WT strain | 2.1% of 190,000 active | inhibition, % at 10 µM; in the data active = inhibition above about 58%; tested in S. cerevisiae
Calb biofilm kill – mixture kills Candida albicans biofilm cells | C. albicans biofilm persisters + clotrimazole, fluorescence viability; primary screen in compound mixtures of four per well | inhibition, % at 7.6 µM | 0.02% of 120,000 active | AID 1242;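 active = inhibition above 30.3% in the primary screen of four-compound pools, then above 30% when the compound was retested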;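 also: compounds exposed to preformed 24 h biofilms for 48 h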
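Test system: C. albicans biofilms. Buffer or medium: RPMI/MOPS medium, pH 7.0. Timing: 48 h compound exposure at 37 °C. Technique: Alamar Blue fluorescence. Evaluation: percent inhibition of biofilm viability.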
Arbovirus inh – arbovirus infection inhibition; inhibition, % at 10 µM; 0.37% of 200,000 active; AID 1251; arbovirus infection cell-based antiviral screen; in the data active = inhibition above about 30%
Hck-Nef inh – blocks Nef-activated human Hck kinase. Recombinant Hck-YEEI plus Nef, Z-Lyte FRET kinase assay. P08631. AID 463187. 0.68% of 220,000 active. inhibition, % at 20 µM;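 active = Hck-Nef kinase inhibition above about 50%, limit read from the data; inactive = inhibition below that limit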
Of the large screens only hits and unclear results are named; the others gave an inactive call. Only some compounds are listed: those with a hit (about 4.6% of all), similar ones and a draw of the others.

N/C(=N\OC(=O)C1CC1)c1ccc([N+](=O)[O-])s1	none (no result: RAM inhibit, WT yeast gro inh, Arbovirus inh)
Nc1nnc(SCC(=O)c2ccc3ccccc3c2)s1	NCF1 inh 92 (no result: Calb biofilm kill)
Cc1ccc(C(=O)NN(CCC(=O)NC(C)(C)C)C2=NS(=O)(=O)c3ccccc32)cc1	RAM inhibit 9.6
Cc1ccc(NC(=S)NC(=O)c2c(-c3ccccc3Cl)noc2C)cc1	none (no result: Calb biofilm kill)
CN1/C(=C\C(=S)NC(=O)c2ccc([N+](=O)[O-])cc2)C(C)(C)c2ccccc21	none
Cc1ccc(-c2ncccc2OC(=O)C23CC4CC(CC(C4)C2)C3)cc1	WT yeast gro inh 72.8 (no result: Calb biofilm kill)
CCN1/C(=C/c2ccc3cc(C)cc(C)c3[n+]2CC)Sc2cc(C)ccc21	WT yeast gro inh 95
CCCn1c(-c2ccc[nH]c2=O)nc2cc(C)c(C)cc21	none
CCN(CC)P(=O)(Nc1ccc(C)cc1Br)c1ccc(N(C)C)cc1NC(=O)c1ccco1 (stereo not given)	WT yeast gro inh 60.2
Clc1cccc(-c2cc3nc4c(c(N5CCOCC5)n3n2)CCCC4)c1	WT yeast gro inh 84.6 (no result: Calb biofilm kill)
O=C(Nc1ccc2c(c1)OCO2)c1ccc2c(c1)OCO2	none
O=C(NC(NNc1ccc([N+](=O)[O-])cc1)(C(F)(F)F)C(F)(F)F)c1ccc(Cl)cc1	WT yeast gro inh 78 (no result: Calb biofilm kill)
CCc1nnc(NC(=O)CSc2nnc(-c3ccc(O)cc3)n2C)s1	none
O=C(Nc1ccc(Br)cc1)c1cccn1-c1ncc(C(F)(F)F)cc1Cl	WT yeast gro inh 78 (no result: Calb biofilm kill)
CC(C)(C)c1c(Cl)c(O)c(-c2ccccc2)c(=O)n1-c1ccccc1	Arbovirus inh 84
Cc1cc(C)c(S(=O)(=O)n2nc(C)c(Br)c2C)c(C)c1	none
Cc1cc(Oc2ccc(C(C)(C)C)cc2)nc(N2CCOCC2)n1	WT yeast gro inh 75 (no result: Calb biofilm kill)
COc1ccccc1CCNC(=O)c1cc(-c2ccccn2)nc2ccc(Br)cc12	none
CCOc1ccc(NC(=O)/C=C/c2ccccc2)c([N+](=O)[O-])c1	none
CCCC(=O)NNC(=O)CC(=O)Nc1ccccc1C(=O)O	none (no result: RAM inhibit, WT yeast gro inh, Arbovirus inh)
COCCn1c(=O)[nH]c(=O)c2cc(C(=O)c3cc(Cl)ccc3O)cnc21	WT yeast gro inh 63
COc1ccccc1NC(=S)NC(=O)c1c(-c2ccccc2Cl)noc1C	WT yeast gro inh 70
CN=c1scc(-c2ccccc2F)n1/N=C/c1ccc[nH]1	none
CN(C)/C=C/C(=O)c1ccc(F)cc1F	none (no result: RAM inhibit, WT yeast gro inh, Arbovirus inh)
CC(=O)N1C=Cc2c(c(C)c3c([nH]c4ccccc43)c2C)C1	NCF1 inh 77 (no result: RAM inhibit, WT yeast gro inh, Arbovirus inh)
COc1ccc(C(=O)N=c2sc3ccccc3n2C)cc1	none
CCCC1CCC(c2ccc(C(=O)NN)cc2)CC1 (stereo not given)	WT yeast gro inh 84
N#Cc1c(Nc2ccccc2)sc(C(=O)c2ccccc2)c1N	none (no result: Calb biofilm kill)
CC1=CCC[C@@H]2[C@@](C)(CC/C(C)=C/C(=O)O)[C@H](C)CC[C@@]12C	WT yeast gro inh 73
Clc1ccc(-c2nnc(N3CCOCC3)o2)cc1	none (no result: RAM inhibit, WT yeast gro inh, Arbovirus inh)
CCOc1ccccc1OCCOCCN1CCN(Cc2ccccc2)CC1	NCF1 inh 40
CCN(CC)S(=O)(=O)c1cccc(C(=O)/C=C2/N(C)c3ccccc3C2(C)C)c1	none
S=c1[nH]nc(-c2cccc3ccccc23)n1-c1cccnc1	none (no result: RAM inhibit, WT yeast gro inh, Arbovirus inh)
C=CCN=c1scc(-c2ccccc2)n1/N=C/c1ccccn1	WT yeast gro inh 75, Arbovirus inh 32
COc1cccc2sc(Nc3nc(-c4ccccn4)cs3)nc12	WT yeast gro inh 63 (no result: Calb biofilm kill)
CC1(C)CCCN(C(=O)N2c3ccccc3Sc3ccccc32)C1	RAM inhibit 11 (no result: Calb biofilm kill)
Cn1nc(NC(=O)CC(C)(C)CC(=O)O)c2ccccc21	none (no result: RAM inhibit, WT yeast gro inh, Arbovirus inh)
O=C(COC(=O)c1ccc(S(=O)(=O)N2CCCC2)cc1)Nc1ccc(N2CCOCC2)cc1	none
CCOC(=O)C1=C(C)Nc2ccccc2N=C1NC(=O)c1ccc(Cl)c(S(=O)(=O)N2CCCC2)c1	RAM inhibit 8.7
COc1ccc(CC(=O)NNC(=O)CSc2ccc(C)cc2)cc1	none
COc1ccc(N=Cc2c(O)c3ccccc3n2C(C)=O)cc1	NCF1 inh 31 (no result: RAM inhibit, WT yeast gro inh, Arbovirus inh)
CNc1cccccc1=S	none (no result: Calb biofilm kill)
